Experimental data taken from ChEMBL document CHEMBL3758131, “Towards new 5-HT7 antagonists among arylsulfonamide derivatives of (aryloxy)ethyl-alkyl amines: Multiobjective based design, synthesis, and antidepressant and anxiolytic properties” (Eur J Med Chem, 2016).
The source made the active and inactive calls. No cut-off for these calls is given here.

Tests used:
[1] = biological target: T1, 5-hydroxytryptamine receptor 7 (Homo sapiens, UniProt P34969); experiment: Displacement of [3H]-5-CT from human 5-HT7B receptor expressed in HEK293 cells after 1 hr; format: cell-based
T1 sequence (P34969 whole entry): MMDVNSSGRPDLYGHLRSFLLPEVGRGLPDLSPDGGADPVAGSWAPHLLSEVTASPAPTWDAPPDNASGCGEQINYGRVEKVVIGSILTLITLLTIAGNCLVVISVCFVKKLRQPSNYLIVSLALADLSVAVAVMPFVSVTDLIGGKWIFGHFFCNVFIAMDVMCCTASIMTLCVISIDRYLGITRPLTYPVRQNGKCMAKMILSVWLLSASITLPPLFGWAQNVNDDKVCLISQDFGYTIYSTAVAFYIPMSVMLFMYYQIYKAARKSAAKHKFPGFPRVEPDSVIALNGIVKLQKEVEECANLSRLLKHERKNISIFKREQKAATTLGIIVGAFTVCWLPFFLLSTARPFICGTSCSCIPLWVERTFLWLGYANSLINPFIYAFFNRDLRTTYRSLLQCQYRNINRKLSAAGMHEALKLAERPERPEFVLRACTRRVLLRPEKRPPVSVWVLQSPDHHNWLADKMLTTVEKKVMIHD
How it was run: (§1)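 Competition binding on membranes from HEK293 cells stably expressing human 5-HT7b or 5-HT1A. Incubation 1 h, at 37 °C for 5-HT7b and at room temperature for 5-HT1A. Non-specific binding defined with 10 µM 5-HT.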

[2] = organism: Homo sapiens; experiment: Selectivity index ratio of Ki for human 5-HT1A receptor to Ki for human 5-HT7B
[3] = biological target: T2, 5-hydroxytryptamine receptor 1A (Homo sapiens, UniProt P08908); experiment: Displacement of [3H]-8-OH-DPAT from human 5-HT1A receptor expressed in HEK293 cells after 1 hr; format: cell-based; how it was run: as §1
T2 sequence (P08908 whole entry): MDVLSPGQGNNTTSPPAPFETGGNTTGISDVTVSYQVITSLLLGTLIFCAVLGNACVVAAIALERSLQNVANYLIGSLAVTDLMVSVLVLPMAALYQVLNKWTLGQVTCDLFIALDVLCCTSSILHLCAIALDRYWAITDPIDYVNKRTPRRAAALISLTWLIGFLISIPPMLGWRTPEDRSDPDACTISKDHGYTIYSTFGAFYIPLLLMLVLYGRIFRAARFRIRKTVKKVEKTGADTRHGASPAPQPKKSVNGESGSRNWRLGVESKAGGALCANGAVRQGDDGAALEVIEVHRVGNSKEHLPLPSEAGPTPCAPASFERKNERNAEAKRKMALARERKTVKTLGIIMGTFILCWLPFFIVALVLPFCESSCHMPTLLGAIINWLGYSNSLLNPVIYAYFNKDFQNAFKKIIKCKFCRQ

[4] = biological target: T1, 5-hydroxytryptamine receptor 7; experiment: Antagonist activity at human 5-HT7B receptor expressed in […] cells assessed as inhibition of 5-CT induced cAMP production at 10^-6 M after 30 mins by TR-FRET assay; format: functional, cell-based
[5] = biological target: 5-hydroxytryptamine receptor 2A (Homo sapiens, UniProt P28223); experiment: Displacement of [3H]-Ketanserin from human 5-HT2A receptor expressed in HEK293 cells after 1 hr; format: cell-based
5-hydroxytryptamine receptor 2A, sequence (P28223 whole entry): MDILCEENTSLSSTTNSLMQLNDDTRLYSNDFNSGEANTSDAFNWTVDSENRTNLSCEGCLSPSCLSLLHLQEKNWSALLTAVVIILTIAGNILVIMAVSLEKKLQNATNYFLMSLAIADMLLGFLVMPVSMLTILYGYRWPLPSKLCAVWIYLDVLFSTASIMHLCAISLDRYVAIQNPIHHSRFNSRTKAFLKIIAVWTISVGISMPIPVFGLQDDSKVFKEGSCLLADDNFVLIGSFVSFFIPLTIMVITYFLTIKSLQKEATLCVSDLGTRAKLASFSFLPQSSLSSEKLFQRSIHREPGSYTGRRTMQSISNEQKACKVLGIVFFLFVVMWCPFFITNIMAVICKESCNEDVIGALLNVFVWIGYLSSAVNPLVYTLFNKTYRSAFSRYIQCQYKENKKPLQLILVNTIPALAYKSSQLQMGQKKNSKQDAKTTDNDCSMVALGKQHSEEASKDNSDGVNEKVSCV

[6] = biological target: T1, 5-hydroxytryptamine receptor 7; experiment: Antagonist activity at human 5-HT7B receptor expressed in CHO cells assessed as inhibition of 5-CT induced cAMP production at 10^-7 M after 30 mins by TR-FRET assay; format: functional, cell-based
[7] = test system: Mus musculus; experiment: Toxicity in ip dosed C57BL/6J mouse assessed as effect on spontaneous locomotory activity at MED measured over 6 mins; format: organism-based; details: in vivo, 0.1 h
How it was run: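 Mice habituated 30 min in individual cages, then ambulation counted over a period matching each behavioural test: 6 min for the tail suspension test and 1 min 15 s for the four-plate test. Compounds given ip at the active doses.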

[8] = test system: Mus musculus; experiment: Toxicity in ip dosed C57BL/6J mouse assessed as effect on spontaneous locomotory activity at MED measured over 1 min 15 secs; format: organism-based; details: in vivo
[9] = test system: Rattus norvegicus; experiment: Antidepressant activity in ip dosed Wistar rat assessed as reduction in immobility time of rat by forced swim test; format: functional
How it was run: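 Male Wistar rats (220-250 g), ip injection 30 min before test. Day 1: 15-min pre-swim in a cylinder with 15 cm of water at 25 °C, then drying under a lamp. Next day: total immobility recorded over the whole 5-min test, with fresh water for each rat.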

[10] = test system: Mus musculus; experiment: Antidepressant activity in C57BL/6J mouse assessed as immobility time at 20 mg/kg, ip measured over 6 mins by tail suspension test (reference value: 160.7 +/- 12 to 170.6 +/- 9 sec); format: functional
[11] = test system: Mus musculus; experiment: Antidepressant activity in C57BL/6J mouse assessed as number of events at 10 mg/kg, ip measured over 6 mins by tail suspension test (reference value: 1325.1 +/- 77.8 to 1773.4 +/- 109.9); format: functional
[12] = test system: Mus musculus; experiment: Antidepressant activity in ip dosed albino Swiss mouse assessed as decrease in immobility time by forced swim test; format: functional, organism-based
[13] = test system: Mus musculus; experiment: Antidepressant activity in C57BL/6J mouse assessed as immobility time at 40 mg/kg, ip measured over 6 mins by tail suspension test (reference value: 160.7 +/- 12 to 170.6 +/- 9 sec); format: functional
[14] = test system: Mus musculus; experiment: Toxicity in ip dosed albino Swiss mouse assessed as effect on spontaneous locomotory activity at MED measured over 2 to 6 mins; format: organism-based; details: in vivo
How it was run: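 Male Albino Swiss mice (22–28 g) received drug i.p. 60 min before testing, in 1% aqueous Tween 80 or distilled water. Each mouse was habituated alone in a plastic cage for 30 min, then ambulation was counted from 2 to 6 min. Groups of 6–10 animals, each used once.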

[15] = test system: Mus musculus; experiment: Antidepressant activity in C57BL/6J mouse assessed as average force at 20 mg/kg, ip measured over 6 mins by tail suspension test (reference value: 0.281 +/- 0.018 to 0.359 +/- 0.027 N); format: functional
[16] = test system: Mus musculus; experiment: Antidepressant activity in C57BL/6J mouse assessed as number of events at 20 mg/kg, ip measured over 6 mins by tail suspension test (reference value: 1325.1 +/- 77.8 to 1773.4 +/- 109.9); format: functional
[17] = test system: Mus musculus; experiment: Antidepressant activity in C57BL/6J mouse assessed as average force at 10 mg/kg, ip measured over 6 mins by tail suspension test (reference value: 0.281 +/- 0.018 to 0.359 +/- 0.027 N); format: functional
[18] = test system: Mus musculus; experiment: Antidepressant activity in ip dosed C57BL/6J mouse assessed as reduction in immobility time of mouse by tail suspension test; format: functional; details: read-out: MED
[19] = test system: Mus musculus; experiment: Antidepressant activity in C57BL/6J mouse assessed as number of events at 40 mg/kg, ip measured over 6 mins by tail suspension test (reference value: 1325.1 +/- 77.8 to 1773.4 +/- 109.9); format: functional
[20] = test system: Mus musculus; experiment: Antidepressant activity in C57BL/6J mouse assessed as average force at 40 mg/kg, ip measured over 6 mins by tail suspension test (reference value: 0.281 +/- 0.018 to 0.359 +/- 0.027 N); format: functional
[21] = test system: Mus musculus; experiment: Antidepressant activity in C57BL/6J mouse assessed as immobility time at 10 mg/kg, ip measured over 6 mins by tail suspension test (reference value: 160.7 +/- 12 to 170.6 +/- 9 sec); format: functional

Row | Structure (SMILES) | Ki [1] [µM] | Ratio Ki [2] | Ki [3] [µM] | further results
1 | CC(C)(C)c1ccccc1OCCN1CCC(NS(=O)(=O)c2ccc(F)cc2)CC1 | 0.054 | 85 | 4.57 | –
2 | CC(C)c1ccccc1OCCN1CCC(NS(=O)(=O)c2cccc(F)c2)CC1 | – | – | – | inhibition [4]: 99%; Ki [5]: 0.178 µM; inhibition [6]: 70%
3 | O=S(=O)(NC1CCN(CCOc2ccccc2)CC1)c1ccc(F)cc1 | 0.855 | – | 1.76 | –
4 | CN1C(=O)CN=C(c2ccccc2)c2cc(Cl)ccc21 [DIAZEPAM] | – | – | – | Activity [7]: Non-toxic; Activity [8]: Non-toxic
5 | CC(C)c1ccccc1OCCN1CCC(NS(=O)(=O)c2cccnc2)CC1 | 0.072 | 5 | 0.371 | –
6 | CN(C)CCCC1(c2ccc(F)cc2)OCc2cc(C#N)ccc21 (stereo not given) [CITALOPRAM] | – | – | – | Activity [7]: Non-toxic; MED [9]: inactive; Time [10]: 103 s; Activity [11]: 1820.1; inhibition [12]: Dose-dependent effect; Time [13]: 95.5 s; Activity [14]: Non-toxic; Activity [15]: 0.381 N; Activity [16]: 1961.3; Activity [17]: 0.318 N; minimal effective dose [18]: 20 mg/kg; Activity [8]: Non-toxic; Activity [19]: 2053.1; Activity [20]: 0.398 N; Time [21]: 148.7 s
7 | O=S(=O)(NC1CCN(CCOc2ccccc2-c2ccccc2)CC1)c1cccnc1 | 0.053 | 10 | 0.536 | –
8 | Cn1cc(S(=O)(=O)NC2CCN(CCOc3ccccc3C(C)(C)C)CC2)cn1 | 0.084 | 66 | 5.55 | –
9 | O=S(=O)(c1ccc(F)cc1)N1CC2CC1CN2CCOc1ccccc1-c1ccccc1 (stereo not given) | 0.292 | 4 | 1.07 | –
10 | CC(C)c1ccccc1OCCN1CC2CC1CN2S(=O)(=O)c1ccc(F)cc1 (stereo not given) | 0.162 | 2 | 0.26 | –
11 | CC(C)c1ccccc1OCCN1CC2CC1CN2S(=O)(=O)c1cccc(Cl)c1 (stereo not given) | 0.168 | 2 | 0.393 | –
12 | CC(C)c1cccc(OCCN2C3CCC2CC(NS(=O)(=O)c2cccc(Cl)c2)C3)c1 (stereo not given) | 0.004 | 52 | 0.206 | –
13 | CC(C)c1cccc(C(C)C)c1OCCN1CCC(NS(=O)(=O)c2ccc(F)cc2)CC1 | 1.92 | – | 6.15 | –
14 | O=S(=O)(NC1CN(CCOc2ccccc2-c2ccccc2)C1)c1cccc(Cl)c1 | 0.02 | 1 | 0.023 | –
15 | O=C(NC1CCN(CCOc2ccccc2-c2ccccc2)CC1)c1cccc(Cl)c1 | 0.197 | 1 | 0.148 | –
16 | O=S(=O)(NC1CC2CCC(C1)N2CCOc1cccc(-c2ccccc2)c1)c1cccc(F)c1 (stereo not given) | 0.012 | 10 | 0.123 | –
17 | CC(C)c1ccccc1OCCN1CCC(NC(=O)Nc2ccc(F)cc2)CC1 | 0.201 | 1 | 0.19 | –
18 | Cn1cc(S(=O)(=O)NC2CN(CCOc3ccccc3-c3ccccc3)C2)cn1 | 0.04 | 1 | 0.046 | –
19 | O=S(=O)(NC1CC2CCC(C1)N2CCOc1cccc(-c2ccccc2)c1)c1ccc(F)cc1 (stereo not given) | 0.014 | 12 | 0.17 | –

Row | Structure (SMILES) | Ki [1] [µM] | Ratio Ki [2] | Ki [3] [µM] | further results
20 | O=S(=O)(c1cccc(Cl)c1)N1CC2CC1CN2CCOc1ccccc1-c1ccccc1 (stereo not given) | 0.319 | 8 | 2.67 | –
21 | CC(C)c1cccc(OCCN2C3CCC2CC(NS(=O)(=O)c2ccc(F)c(F)c2)C3)c1 (stereo not given) | 0.009 | 11 | 0.099 | –
22 | CC(C)c1ccccc1OCCN1CCC(NC(=O)Nc2cccc(Cl)c2)CC1 | 0.264 | 2 | 0.591 | –
23 | CC(C)c1cccc(OCCN2C3CCC2CC(NS(=O)(=O)c2cc(F)ccc2F)C3)c1 (stereo not given) | 0.004 | 13 | 0.051 | –
24 | CC(C)c1ccccc1OCCN1CC(NS(=O)(=O)c2ccc(F)cc2)C1 | 0.007 | 6 | 0.045 | –
25 | O=S(=O)(NC1CC2CCC(C1)N2CCOc1cccc(-c2ccccc2)c1)c1ccc(F)c(F)c1 (stereo not given) | 0.02 | 4 | 0.074 | –
26 | CC(C)c1cccc(OCCN2C3CCC2CC(NS(=O)(=O)c2cnn(C)c2)C3)c1 (stereo not given) | 0.07 | 6 | 0.431 | –
27 | CC(C)Oc1ccccc1OCCN1CCC(NS(=O)(=O)c2ccc(F)cc2)CC1 | 0.027 | – | 0.197 | –
28 | CC(C)c1ccccc1OCCN1CC(NS(=O)(=O)c2cccc(F)c2)C1 | – | – | 0.028 | –
29 | Nc1ccc(S(=O)(=O)NC2CCN(CCOc3ccccc3-c3ccccc3)CC2)cc1 | 0.026 | 16 | 0.407 | –
30 | O=C(Nc1cccc(Cl)c1)NC1CCN(CCOc2ccccc2-c2ccccc2)CC1 | 0.198 | 4 | 0.718 | –
31 | CC(C)c1ccccc1OCCN1CCC(NS(=O)(=O)c2ccc(N)cc2)CC1 | 0.039 | 13 | 0.502 | –
32 | O=S(=O)(NC1CCN(CCOc2ccccc2C2CCCC2)CC1)c1ccc(F)cc1 | 0.016 | 23 | 0.373 | –
33 | Cc1ccccc1OCCN1CCC(NS(=O)(=O)c2ccc(F)cc2)CC1 | 0.163 | – | 0.745 | –
34 | CC(C)c1ccccc1OCCN1CCC(NC(=O)c2ccc(F)cc2)CC1 | 0.285 | 1 | 0.199 | –
35 | CC(C)(C)c1ccccc1OCCN1CCC(NS(=O)(=O)c2cccc(Cl)c2)CC1 | 0.074 | 25 | 1.85 | –
36 | COc1ccccc1OCCN1CCC(NS(=O)(=O)c2ccc(F)cc2)CC1 | 0.344 | – | 0.463 | –
37 | O=S(=O)(NC1CCN(CCOc2ccccc2C2CCCC2)CC1)c1cccc(Cl)c1 | 0.017 | 33 | 0.556 | –
